Measured values published in ChEMBL document CHEMBL1157893, “The discovery and structure-activity relationships of pyrano[3,4-b]indole based inhibitors of hepatitis C virus NS5B polymerase” (Bioorg Med Chem Lett, 2010).

Tests used:
[1] = Inhibition of HCV BK NS5B polymerase; set-up: species or system Hepatitis C virus (isolate BK)
Hepatitis C virus [2] = assay: Antiviral activity against HCV 1b BB7 infected in human HuH7 cells after 3 days by ELISA; type: functional, organism-based, Hepacivirus hominis; conditions: genotype 1b BB7, Huh-7, 72 h
Outline: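 HCV replicon cells; viral replication measured by ELISA against NS5A.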

Hepatitis C virus [3] = assay: Antiviral activity against HCV 1b BB7 infected in human HuH7 cells assessed as GAPDH RNA level after 3 days by RT-PCR analysis; type: functional, Hepacivirus hominis, genotype 1b BB7, Huh-7
Hepatitis C virus [4] = assay: Antiviral activity against HCV 1b BB7 infected in human HuH7 cells assessed as total viral RNA level after 3 days by RT-PCR analysis; type: functional, Hepacivirus hominis, genotype 1b BB7, Huh-7
Hepatitis C virus [5] = assay: Inhibition of HCV 1b BB7 NS5B Cdelta21 polymerase expressed in Escherichia coli after 120 mins; type: functional, Hepatitis C virus subtype 1b; conditions: BB7, 2 h
Outline: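 RdRp assay with 24 nM NS5BdCT21-His in 20 mM HEPES pH 7.5, 5 mM MgCl₂, 1 mM DTT, 0.05 mg/ml BSA and NTPs. Enzyme preincubated with compound (3 nM–30) 15 min at room temperature, then reacted 120 min at room temperature. Radiolabeled RNA collected on filters and counted by scintillation. IC50 from sigmoidal variable-slope dose–response fit, relative to no-compound controls.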

[6] = Ratio of apparent permeability from basolateral to apical side over apical to basolateral side in human Caco-2 cells
[7] = Apparent permeability from apical to basolateral side of human Caco-2 cells; type: ADME, cell-based
[8] = Apparent permeability from basolateral to apical side of human Caco-2 cells; type: ADME, cell-based
[9] = Cytotoxicity against human HuH7 cells assessed as BrdU incorporation in to cellular DNA by counter assay; type: cell-based, Huh-7
Outline: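 General cytotoxicity counter assay run alongside the replicon assay, read out as BrdU incorporation into cellular DNA.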

Row | SMILES | IC50 [1] [µM] | EC50 (Hepatitis C virus [2]) [µM] | IC50 (Hepatitis C virus [5]) [µM] | CC50 [9] [µM] | other results
1 | O=C(O)CC1(CC2CC2)OCCc2c1[nH]c1c(Cl)ccc(Cl)c21 (stereo unspecified) | 1.9 | – | – | – | –
2 | CC/C=C/C1(CC(=O)O)OCCc2c1[nH]c1c(Cl)ccc(Cl)c21 (stereo unspecified) | 1.7 | – | – | – | –
3 | CC(C)C1(CC(=O)O)OCCc2c1[nH]c1c(Cl)ccc(Cl)c21 (stereo unspecified) | 7 | – | – | – | –
4 | O=C(O)CC1(C2CC2)OCCc2c1[nH]c1c(Cl)ccc(Cl)c21 (stereo unspecified) | 7.3 | – | – | – | –
5 | CCC(C)C1(CC(=O)O)OCCc2c1[nH]c1c(Cl)ccc(Cl)c21 (stereo unspecified) | 0.15 | – | – | – | –
6 | CC[C@H](C)[C@]1(CC(=O)O)OCCc2c1[nH]c1c(C)ccc(C#N)c21 | 0.13 | 2.2 | 0.26 | – | Activity (Hepatitis C virus [3]): >10 µM; Activity (Hepatitis C virus [4]): 2.1 µM
7 | O=C(O)CC1(C2CCCC2)OCCc2c1[nH]c1c(Cl)ccc(Cl)c21 (stereo unspecified) | 3.3 | – | – | – | –
8 | O=C(O)CC1(C2CCCCC2)OCCc2c1[nH]c1c(Cl)ccc(Cl)c21 (stereo unspecified) | > 30 | – | – | – | –
9 | CCC1(CC(=O)O)OCCc2c1[nH]c1c(Cl)ccc(Cl)c21 (stereo unspecified) | 6.3 | – | – | – | –
10 | CC(C#N)C1(CC(=O)O)OCCc2c1[nH]c1c(Cl)ccc(Cl)c21 (stereo unspecified) | 0.3 | – | – | – | –
11 | CC[C@H](C)[C@]1(CC(=O)O)OCCc2c1[nH]c1c(C)c(OCCn3cccn3)cc(C#N)c21 | 0.009 | 0.12 | 0.002 | – | Activity (Hepatitis C virus [3]): >20 µM; Activity (Hepatitis C virus [4]): 0.02 µM
12 | CCC[C@]1(CC(=O)O)OCCc2c1[nH]c1c(C)c(OCCn3cccn3)cc(C#N)c21 | 0.012 | 0.88 | 0.005 | – | Activity (Hepatitis C virus [3]): >90 µM; Activity (Hepatitis C virus [4]): 0.14 µM
13 | CCC[C@]1(C(=O)O)OCCc2c1[nH]c1c(C)ccc(C#N)c21 | 0.7 | – | – | – | efflux ratio [6]: 7.5; Activity (Hepatitis C virus [3]): >30 µM; Activity (Hepatitis C virus [4]): 12 µM; Papp A→B [7]: 32 nm/s; Papp B→A [8]: 242 nm/s
14 | O=C(O)CC1(CCC(F)(F)F)OCCc2c1[nH]c1c(Cl)ccc(Cl)c21 (stereo unspecified) | 0.4 | – | – | – | –
15 | CCOCC1(CC(=O)O)OCCc2c1[nH]c1c(Cl)ccc(Cl)c21 (stereo unspecified) | 26 | – | – | – | –
16 | Cc1ccc(C#N)c2c3c([nH]c12)[C@](CC(=O)O)(C1CCC1)OCC3 | 0.4 | 29.7 | 1.1 | – | –
17 | CCCCC1(CC(=O)O)OCCc2c1[nH]c1c(Cl)ccc(Cl)c21 (stereo unspecified) | 0.76 | – | – | – | –
18 | O=C(O)CC1(C2CCC2)OCCc2c1[nH]c1c(Cl)ccc(Cl)c21 (stereo unspecified) | 0.35 | – | – | – | –
19 | O=C(O)CC1(CC2CCCC2)OCCc2c1[nH]c1c(Cl)ccc(Cl)c21 (stereo unspecified) | 9.4 | – | – | – | –
20 | COCC1(CC(=O)O)OCCc2c1[nH]c1c(Cl)ccc(Cl)c21 (stereo unspecified) | > 30 | – | – | – | –
21 | COCCC1(CC(=O)O)OCCc2c1[nH]c1c(Cl)ccc(Cl)c21 (stereo unspecified) | > 24 | – | – | – | –
22 | CSCC1(CC(=O)O)OCCc2c1[nH]c1c(Cl)ccc(Cl)c21 (stereo unspecified) | 7 | – | – | – | –
23 | CC1(CC(=O)O)OCCc2c1[nH]c1c(Cl)ccc(Cl)c21 (stereo unspecified) | 27 | – | – | – | –

Row | SMILES | IC50 [1] [µM] | EC50 (Hepatitis C virus [2]) [µM] | IC50 (Hepatitis C virus [5]) [µM] | CC50 [9] [µM] | other results
24 | CCCC1(CC(=O)O)OCCc2c1[nH]c1c(Cl)ccc(Cl)c21 (stereo unspecified) | 0.37 | – | – | – | –
25 | CCC[C@]1(CC(=O)O)OCCc2c1[nH]c1c(C)ccc(C#N)c21 | 0.3 | 13.1 | 0.4 | > 100 | efflux ratio [6]: 0.09; Activity (Hepatitis C virus [3]): >160 µM; Activity (Hepatitis C virus [4]): 4.8 µM; Papp A→B [7]: 240 nm/s; Papp B→A [8]: 22 nm/s
26 | CCC(C)C1(CC(=O)O)OCCc2c1[nH]c1c(C)ccc(C#N)c21 (racemic) | 3.2 | – | 4.9 | – | –
27 | CCC[C@]1([C@H](NC(=O)OCc2ccccc2)C(=O)O)OCCc2c1[nH]c1c(C)ccc(C#N)c21 (racemic) | – | 35 | 0.72 | 45 | –
28 | CCC[C@]1([C@H](NC(C)=O)C(=O)O)OCCc2c1[nH]c1c(C)ccc(C#N)c21 (racemic) | – | > 100 | 1.7 | > 100 | –
29 | CCCCC(=O)N[C@H](C(=O)O)[C@@]1(CCC)OCCc2c1[nH]c1c(C)ccc(C#N)c21 (racemic) | – | > 100 | 5 | > 100 | –
30 | CCC[C@]1([C@H](NC(=O)c2ccccc2)C(=O)O)OCCc2c1[nH]c1c(C)ccc(C#N)c21 (racemic) | – | > 100 | 4.5 | > 100 | –
31 | CCC[C@]1([C@H](NS(C)(=O)=O)C(=O)O)OCCc2c1[nH]c1c(C)ccc(C#N)c21 (racemic) | – | > 100 | 6 | > 100 | –
32 | CCCCS(=O)(=O)N[C@H](C(=O)O)[C@@]1(CCC)OCCc2c1[nH]c1c(C)ccc(C#N)c21 (racemic) | – | > 100 | 3.6 | > 100 | –
33 | CCCCS(=O)(=O)N[C@@H](C(=O)O)[C@@]1(CCC)OCCc2c1[nH]c1c(C)ccc(C#N)c21 (racemic) | – | > 100 | 22 | > 100 | –
34 | CCC[C@]1([C@@H](NS(=O)(=O)c2ccccc2)C(=O)O)OCCc2c1[nH]c1c(C)ccc(C#N)c21 (racemic) | – | > 100 | 16 | > 100 | –
35 | CCC[C@]1([C@H](NC(=O)OC)C(=O)O)OCCc2c1[nH]c1c(C)ccc(C#N)c21 (racemic) | – | > 100 | 5.6 | > 100 | –
36 | CCC[C@]1([C@H](NC(=O)OCC)C(=O)O)OCCc2c1[nH]c1c(C)ccc(C#N)c21 (racemic) | – | > 100 | 7.2 | > 100 | –
37 | CCC[C@]1([C@H](NS(=O)(=O)c2ccccc2)C(=O)O)OCCc2c1[nH]c1c(C)ccc(C#N)c21 (racemic) | – | > 100 | 4 | > 100 | –
38 | CCC[C@]1([C@@H](NC(C)=O)C(=O)O)OCCc2c1[nH]c1c(C)ccc(C#N)c21 (racemic) | – | > 100 | 17 | > 100 | –
39 | CCCCC(=O)N[C@@H](C(=O)O)[C@@]1(CCC)OCCc2c1[nH]c1c(C)ccc(C#N)c21 (racemic) | – | > 100 | > 30 | > 100 | –
40 | CCC[C@]1([C@@H](NC(=O)c2ccccc2)C(=O)O)OCCc2c1[nH]c1c(C)ccc(C#N)c21 (racemic) | – | > 100 | > 30 | > 100 | –
41 | CCC[C@]1([C@@H](NS(C)(=O)=O)C(=O)O)OCCc2c1[nH]c1c(C)ccc(C#N)c21 (racemic) | – | > 100 | 13 | > 100 | –
42 | C=CCOC(=O)N[C@H](C(=O)O)[C@@]1(CCC)OCCc2c1[nH]c1c(C)ccc(C#N)c21 (racemic) | – | > 100 | 5.9 | > 100 | –
43 | CCC[C@]1([C@H](NC(=O)OC(C)C)C(=O)O)OCCc2c1[nH]c1c(C)ccc(C#N)c21 (racemic) | – | > 100 | 11 | > 100 | –
44 | CCC[C@]1([C@H](NC(=O)OCC(C)C)C(=O)O)OCCc2c1[nH]c1c(C)ccc(C#N)c21 (racemic) | – | > 100 | 9.5 | > 100 | –
45 | CCC[C@]1([C@H](NC(=O)OC(C)(C)C)C(=O)O)OCCc2c1[nH]c1c(C)ccc(C#N)c21 (racemic) | – | > 100 | 18 | > 100 | –
